Blank lines part the entries; values can stand above or below the compound they belong to. The source made the active and inactive calls. The calls are words filed in the database; no cut-off is given here.
How the values were obtained:
Oryctolagus cuniculus [1] = organism: Oryctolagus cuniculus; experiment: (§1) Activation of troponin in rabbit fast skeletal muscle fibers assessed as increase in calcium stimulated activity by measuring compound concentration that produces 40% increase in myofibril ATPase activity at 25% of calcium concentration needed for maximal response by pyruvate kinase/lactate dehydrogenase-coupled based assay
Outline: (§2)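 Myofibril ATPase rate (used as a surrogate for force), with fast-skeletal myofibrils from rabbit muscle. For cardiac and slow-skeletal activity, mixed sarcomeres combine myosin and thin-filament preparations from fast, slow or cardiac muscle. AC40 is the concentration giving a 40% increase in ATPase activity at 25% of the calcium level needed for a maximal response in control preparations. Duplicate experiments.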

Oryctolagus cuniculus [2] = organism: Oryctolagus cuniculus; experiment: as §1, with “30%” for “40%”, “tension” for “myofibril ATPase activity”
Outline: (§3)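 Skinned-fiber tension assay on a mounted fiber, measuring the force–calcium relationship. Fast fibers are rabbit psoas; slow fibers are primarily slow rabbit semimembranosus. DF30 is the concentration giving a 30% increase in tension at 25% of the calcium level needed for a maximal response in control preparations.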

[3] = Extraction ratio in rat liver microsomes measured up to 90 mins by HPLC/MS/MS analysis; type: ADME, microsome; settings: read-out: ERH
[4] = Extraction ratio in human liver microsomes measured up to 90 mins by HPLC/MS/MS analysis; type: ADME, microsome; settings: read-out: ERH
Rattus norvegicus [5] = experiment: (§4) Volume of distribution at steady state in Sprague-Dawley rat at 1 mg/kg, po or 1 mg/kg iv via bolus by HPLC method; type: ADME, organism-based; settings: in vivo
Outline: (§5)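 Pharmacokinetics at a dose of 1 mg/kg, comparing oral and intravenous administration to derive bioavailability, clearance and steady-state volume of distribution. In rats, compounds were dosed as crystalline suspensions.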

[6] = Fraction unbound in human plasma at 5 uM after 6 hrs by equilibrium dialysis based HPLC method; type: ADME, cell-free
[7] = Fraction unbound in rat plasma at 5 uM after 6 hrs by equilibrium dialysis based HPLC method; type: ADME, cell-free
Rattus norvegicus [8] = experiment: Oral bioavailability in Sprague-Dawley rat at 1 mg/kg by HPLC method; type: ADME, organism-based; settings: in vivo; outline: as §5
Mus musculus = experiment: Volume of distribution at steady state in mouse at 1 mg/kg, po or 1 mg/kg iv via bolus by HPLC method; type: ADME, organism-based; settings: in vivo; outline: as §5
[9] = as §4; type: ADME, organism-based; settings: Sprague-Dawley, in vivo, read-out: Vdss; outline: as §5
[10] = Extraction ratio in mouse liver microsomes measured up to 90 mins by HPLC/MS/MS analysis; type: ADME, microsome; settings: read-out: ERH
Cytochrome P450 1A2 [11] = biological target: T1, Cytochrome P450 1A2 (Homo sapiens, UniProt P05177); experiment: Time dependent inhibition of CYP1A2 in human liver microsomes using phenacetin as substrate preincubated for 30 mins followed by NADP addition; settings: TDE = time-dependent effect
T1 sequence (P05177 whole entry): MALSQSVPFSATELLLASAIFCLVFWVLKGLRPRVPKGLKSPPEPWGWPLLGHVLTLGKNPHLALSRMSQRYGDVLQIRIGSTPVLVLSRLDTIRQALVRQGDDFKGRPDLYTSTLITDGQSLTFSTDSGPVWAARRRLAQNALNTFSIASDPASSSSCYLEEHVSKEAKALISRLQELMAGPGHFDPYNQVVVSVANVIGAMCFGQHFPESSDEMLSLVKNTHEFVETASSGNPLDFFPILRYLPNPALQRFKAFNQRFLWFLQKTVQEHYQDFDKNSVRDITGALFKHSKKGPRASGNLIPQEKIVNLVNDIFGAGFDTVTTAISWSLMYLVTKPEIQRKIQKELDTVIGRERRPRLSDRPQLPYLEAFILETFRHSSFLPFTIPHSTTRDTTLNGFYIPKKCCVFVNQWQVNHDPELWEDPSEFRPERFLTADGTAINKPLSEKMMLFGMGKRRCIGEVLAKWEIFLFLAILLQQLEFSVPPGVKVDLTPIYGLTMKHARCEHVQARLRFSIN

[12] = Oral bioavailability in Beagle dog at 1 mg/kg by HPLC method; type: ADME, organism-based, Canis lupus familiaris; settings: in vivo; outline: as §5
Cytochrome P450 1A2 [13] = biological target: T1, Cytochrome P450 1A2; experiment: Inhibition of CYP1A2 in human liver microsomes using phenacetin as substrate in presence of NADP; type: ADME
[14] = Oral bioavailability in mouse at 1 mg/kg by HPLC method; type: ADME, organism-based; settings: in vivo; outline: as §5
Rattus norvegicus [15] = experiment: Increase in muscle force in rat extensor digitorum longus muscle dosed systemically measured every two mins by in situ live fiber activity assay; type: functional, organism-based
[16] = Apparent permeability of the compound in human Caco2 cells; type: ADME, cell-based; settings: caco-2
Canis familiaris = experiment: Volume of distribution at steady state in Beagle dog at 1 mg/kg, po or 1 mg/kg iv via bolus by HPLC method; type: ADME, organism-based, Canis lupus familiaris; settings: in vivo; outline: as §5
[17] = Extraction ratio in dog liver microsomes measured up to 90 mins by HPLC/MS/MS analysis; type: ADME, Canis lupus familiaris, microsome; settings: read-out: ERH
Bos taurus [18] = organism: Bos taurus; experiment: as §1, with “troponin C” for “troponin”, “bovine masseter slow” for “rabbit fast”; outline: as §2
Bos taurus [19] = organism: Bos taurus; experiment: as §1, with “troponin C” for “troponin”, “[…]” for “rabbit fast”, “[…] bovine cardiac” for “skeletal”; outline: as §2
Oryctolagus cuniculus [20] = organism: Oryctolagus cuniculus; experiment: Activation of troponin C in rabbit primarily slow semi membranosus muscle fibers assessed as increase in calcium level by skinned fiber assay; outline: as §3
Oryctolagus cuniculus [21] = organism: Oryctolagus cuniculus; experiment: Activation of troponin in rabbit primarily fast psoas muscle fibers assessed as increase in calcium level by skinned fiber assay; outline: as §3

Compound: C[C@@H](c1ccccc1)n1c(=O)[nH]c2ncc(S(C)(=O)=O)nc21
EC40 (Oryctolagus cuniculus [1]): > 49 µM

Compound: CC[C@H](C)n1c(=O)[nH]c2ncc(Br)nc21
EC40 (Oryctolagus cuniculus [1]): 1 µM
EC30 (Oryctolagus cuniculus [2]): 5.1 µM

Compound: C[C@@H](c1ccccc1)n1c(O)nc2ncc(Br)nc21
hepatic extraction ratio at 1.5 h [3]: 0.5
hepatic extraction ratio at 1.5 h [4]: < 0.3

Compound: C[C@@H](c1ccccc1)n1c(=O)[nH]c2ncc(C#N)nc21
EC40 (Oryctolagus cuniculus [1]): > 49 µM

Compound: CCc1cnc2[nH]c(=O)n([C@@H](C)c3ccccc3)c2n1
EC40 (Oryctolagus cuniculus [1]): 21.8 µM

Compound: C=Cc1cnc2[nH]c(=O)n(C(CC)CC)c2n1
EC40 (Oryctolagus cuniculus [1]): 1.1 µM
hepatic extraction ratio at 1.5 h [3]: > 0.7
EC30 (Oryctolagus cuniculus [2]): 1.1 µM
hepatic extraction ratio at 1.5 h [4]: 0.5

Compound: O=c1[nH]c2ncc(Br)nc2n1C1CCCCC1
EC40 (Oryctolagus cuniculus [1]): 10 µM

Compound: CCC(CC)n1c(=O)[nH]c2nccnc21
EC40 (Oryctolagus cuniculus [1]): 14 µM

Compound: O=c1[nH]c2ncc(Br)nc2n1C1CC1
EC40 (Oryctolagus cuniculus [1]): > 49 µM

Compound: C[C@@H](c1ccccc1)n1c(=O)[nH]c2ncc(-c3ccccc3)nc21
EC40 (Oryctolagus cuniculus [1]): > 49 µM

Compound: C[C@H](c1ccccc1)n1c(=O)[nH]c2ncc(-c3ccco3)nc21
EC40 (Oryctolagus cuniculus [1]): > 49 µM

Compound: C[C@@H](c1ccccc1)n1c(=O)[nH]c2ncc(Br)nc21
EC40 (Oryctolagus cuniculus [1]): 1.6 µM
EC30 (Oryctolagus cuniculus [2]): 3 µM

Compound: O=c1[nH]c2ncc(-c3ccco3)nc2n1Cc1ccccc1
EC40 (Oryctolagus cuniculus [1]): > 49 µM

Compound: C=Cc1cnc2[nH]c(=O)n([C@@H](C)c3ccccc3)c2n1
EC40 (Oryctolagus cuniculus [1]): 3.5 µM
EC30 (Oryctolagus cuniculus [2]): 4.6 µM

Compound: COc1cnc2[nH]c(=O)n([C@@H](C)c3ccccc3)c2n1
EC40 (Oryctolagus cuniculus [1]): 8.9 µM

Compound: CC#Cc1cnc2[nH]c(=O)n(C(CC)CC)c2n1
EC40 (Oryctolagus cuniculus [1]): > 49 µM

Compound: CSc1cnc2[nH]c(=O)n([C@@H](C)c3ccccc3)c2n1
EC40 (Oryctolagus cuniculus [1]): 2.6 µM
EC30 (Oryctolagus cuniculus [2]): 3.8 µM

Compound: CC(C)n1c(=O)[nH]c2ncc(Br)nc21
EC40 (Oryctolagus cuniculus [1]): 6 µM
EC30 (Oryctolagus cuniculus [2]): 2.2 µM

Compound: C[C@@H](c1ccccc1)n1c(=O)[nH]c2ncc(-c3ccco3)nc21
EC40 (Bos taurus [18]): > 39 µM
EC40 (Oryctolagus cuniculus [1]): 7 µM
EC40 (Bos taurus [19]): > 49 µM
Activity (Oryctolagus cuniculus [20]): inactive
Activity (Oryctolagus cuniculus [21]): Active
EC30 (Oryctolagus cuniculus [2]): 30.6 µM

Compound: CC(C)(C)n1c(=O)[nH]c2ncc(Br)nc21
EC40 (Oryctolagus cuniculus [1]): 0.8 µM
EC30 (Oryctolagus cuniculus [2]): 4.6 µM

Compound: CC(C)(C)n1c(O)nc2ncc(Br)nc21
hepatic extraction ratio at 1.5 h [3]: 0.3
hepatic extraction ratio at 1.5 h [4]: 0.2

Compound: CC(=O)c1cnc2nc(O)n([C@@H](C)c3ccccc3)c2n1
EC40 (Oryctolagus cuniculus [1]): > 49 µM

Second part, led by results:

hepatic extraction ratio at 1.5 h [3]: 0.3
hepatic extraction ratio at 1.5 h [4]: < 0.2
Compound: CC[C@H](C)n1c(O)nc2ncc(Br)nc21

EC40 (Oryctolagus cuniculus [1]): 2.2 µM
Compound: CCC(CC)n1c(=O)[nH]c2ncc(OC)nc21

EC40 (Oryctolagus cuniculus [1]): 11.3 µM
Compound: CCC(CC)n1c(=O)[nH]c2ncc(C(F)(F)F)nc21

EC40 (Oryctolagus cuniculus [1]): > 39.2 µM
Compound: C#Cc1cnc2nc(OC)n(C(CC)CC)c2n1

hepatic extraction ratio at 1.5 h [3]: 0.2
hepatic extraction ratio at 1.5 h [4]: < 0.2
Compound: CCC(CC)n1c(O)nc2ncc(C(F)(F)F)nc21

EC40 (Oryctolagus cuniculus [1]): 0.5 µM
hepatic extraction ratio at 1.5 h [3]: 0.4
Vdss (Rattus norvegicus [5]): 3.4 L/kg
Fu [6]: 0.8%
EC30 (Oryctolagus cuniculus [2]): 0.6 µM
hepatic extraction ratio at 1.5 h [4]: < 0.2
Fu [7]: 1.1%
F (Rattus norvegicus [8]): 100%
Compound: CCC(CC)n1c(=O)[nH]c2ncc(Cl)nc21

EC40 (Oryctolagus cuniculus [1]): > 39.2 µM
Compound: C#Cc1cnc2oc(=O)n(C(CC)CC)c2n1

EC40 (Oryctolagus cuniculus [1]): 0.1 µM
Vdss (Mus musculus): 1 L/kg
hepatic extraction ratio at 1.5 h [3]: 0.26 to 0.3
Vd [9]: 0.8 to 2.6 L/kg
Fu [6]: 1.9%
hepatic extraction ratio at 1.5 h [10]: 0.24
inhibition (INH) (Cytochrome P450 1A2 [11]): Tde
bioavailability [12]: 93%
EC30 (Oryctolagus cuniculus [2]): 0.3 µM
IC50 (Cytochrome P450 1A2 [13]): 20 µM
hepatic extraction ratio at 1.5 h [4]: < 0.2
bioavailability [14]: 43%
Papp [16]: > 50 ×10⁻⁶ cm/s
Fu [7]: 6.9%
F (Rattus norvegicus [8]): 98%
Vdss (Canis familiaris): 1.7 L/kg
hepatic extraction ratio at 1.5 h [17]: < 0.21
Compound: C#Cc1cnc2nc(O)n(C(CC)CC)c2n1 [TIRASEMTIV]
Activity (Rattus norvegicus [15]): Dose-dependent effect

hepatic extraction ratio at 1.5 h [3]: < 0.2
hepatic extraction ratio at 1.5 h [4]: < 0.2
Compound: CCC(CC)n1c(O)nc2ncc(C#N)nc21

EC40 (Oryctolagus cuniculus [1]): 36.3 µM
Compound: CCC(CC)n1c(=O)[nH]c2ncc(C#N)nc21

EC40 (Oryctolagus cuniculus [1]): 0.3 µM
EC30 (Oryctolagus cuniculus [2]): 0.4 µM
Compound: CCC(CC)n1c(=O)[nH]c2ncc(Br)nc21

hepatic extraction ratio at 1.5 h [3]: > 0.7
hepatic extraction ratio at 1.5 h [4]: < 0.2
Compound: CCC(CC)n1c(O)nc2ncc(OC)nc21

EC40 (Oryctolagus cuniculus [1]): 2 µM
EC30 (Oryctolagus cuniculus [2]): 4.4 µM
Compound: CCC(CC)n1c(=O)[nH]c2ncc(C)nc21

hepatic extraction ratio at 1.5 h [3]: 0.4
Vdss (Rattus norvegicus [5]): 6.5 L/kg
Fu [6]: 0.5%
hepatic extraction ratio at 1.5 h [4]: < 0.2
Fu [7]: 1.3%
F (Rattus norvegicus [8]): 62%
Compound: CCC(CC)n1c(O)nc2ncc(Br)nc21

hepatic extraction ratio at 1.5 h [3]: 0.7
hepatic extraction ratio at 1.5 h [4]: < 0.2
Compound: CCC(CC)n1c(O)nc2ncc(C)nc21

From ChEMBL document CHEMBL4145557, “Discovery of Tirasemtiv, the First Direct Fast Skeletal Muscle Troponin Activator” (ACS Med Chem Lett, 2018)
